Screening data from PubChem.
Compounds with a hit are over-represented: about 1.6% of the library has one in this group of screens.
HKDC1 inhibitor: blocks human hexokinase HKDC1 activity. AID 493160. Q2TB90. inhibition, % at 20 µM. 340,000 tested, 0.16% active. recombinant HKDC1, G6PDH/diaphorase resazurin coupled fluorescence;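 active = inhibition above about 35% when tested at 20 µM, limit read from the data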;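 also: plate controls were DMSO wells with enzyme for no effect and DMSO wells lacking enzyme for full effect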
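Incubation: 90 min at room temperature in dark / Material: recombinant HKDC1 (HK5) hexokinase enzyme, produced in-house / Quantity: enzyme 5 µg/mL final / Compound: one dose of 20 µM, 1% DMSO / Reagent: glucose and ATP substrates / Buffer or medium: Tris pH 8.0 buffer with MgCl2, Tween-20, BSA, BME / Technique: resorufin fluorescence at 613 nm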
GSTO1 inh: GSTO1 inhibition, counter-screen for RBBP9 inhibitors | P78417 | recombinant GSTO1, activity-based probe fluorescence polarization | inhibition, % at 5.96 µM | 300,000 tested, 1.1% active;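 active = inhibition above the campaign mean inhibition plus 3 SD, cut at about 35% in these data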;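 also: 0% = GSTO1-1 with DMSO and 100% = wells lacking GSTO1-1 enzyme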
Target sequence (P78417 whole entry, looked up): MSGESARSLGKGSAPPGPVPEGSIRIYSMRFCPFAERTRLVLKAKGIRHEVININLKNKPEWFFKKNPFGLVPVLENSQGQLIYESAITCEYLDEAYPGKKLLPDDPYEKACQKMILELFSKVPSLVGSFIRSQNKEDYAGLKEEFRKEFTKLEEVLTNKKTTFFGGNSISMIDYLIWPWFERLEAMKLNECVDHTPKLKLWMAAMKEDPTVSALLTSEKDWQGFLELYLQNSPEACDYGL
CTSL1 counter: counter-screen for PFM18AAP inhibitors: inhibitors of F. hepatica cathepsin L1. recombinant F. hepatica cathepsin L1, Z-Leu-Arg-MCA fluorescence. 300,000 tested, 0.49% active. AID 1906. inhibition, % at 5.96 µM;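 active = inhibition above the mean of all tested compounds plus 3 SD, set per screening campaign, cut at about 17% in these data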;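 also: 0% = plate median of test compound wells and 100% = 1 µM Z-Phe-Ala-diazomethylketone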
UCH37 inh: inhibitors of human deubiquitinating enzyme UCH37; inhibition, % (concentration not given with the values); Q9Y5K5; purified proteasome/UCH37, Ub-AMC cleavage fluorescence; 330,000 tested, 0.33% active;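 active = mean inhibition over replicate wells above about 20%, limit read from the data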;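 also: 0% = compound-free wells with enzyme and 100% = wells lacking proteasome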
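Material: Human UCH37 enzyme supplied as purified proteasome complex | Schedule: 30 min preincubation with enzyme, 25 min cleavage at room temperature | Detection: AMC fluorescence 355/460 nm | Measure: % inhibition of Ub-AMC cleavage fluorescence | Controls: Wells without proteasome as full block, compound-free enzyme plus substrate as uninhibited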
PAD4 inh: blocks human protein arginine deiminase 4; 330,000 tested, 0.41% active; AID 485272; inhibition, % at 6.36 µM; recombinant PAD4, RCA probe fluorescence polarization;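 active = percent inhibition above a cutoff equal to the mean of all tested compounds plus 3 SD, cut at about 15% in these data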;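 also: 0% = PAD4 with RCA probe and DMSO and 100% = probe without PAD4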
TDP2 inh: blocks human TDP2 phosphodiesterase activity; O95551; recombinant TDP2, T5PNP hydrolysis, p-nitrophenol absorbance 415 nm; inhibition, % at 12.8 µM; 370,000 tested, 0.34% active;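 active = inhibition above the mean of all tested compounds plus 3 SD, set per campaign, cut at about 25% in these data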;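 also: 0% = DMSO with enzyme and 100% = buffer with substrate but no TDP2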
Target sequence (O95551 whole entry, looked up): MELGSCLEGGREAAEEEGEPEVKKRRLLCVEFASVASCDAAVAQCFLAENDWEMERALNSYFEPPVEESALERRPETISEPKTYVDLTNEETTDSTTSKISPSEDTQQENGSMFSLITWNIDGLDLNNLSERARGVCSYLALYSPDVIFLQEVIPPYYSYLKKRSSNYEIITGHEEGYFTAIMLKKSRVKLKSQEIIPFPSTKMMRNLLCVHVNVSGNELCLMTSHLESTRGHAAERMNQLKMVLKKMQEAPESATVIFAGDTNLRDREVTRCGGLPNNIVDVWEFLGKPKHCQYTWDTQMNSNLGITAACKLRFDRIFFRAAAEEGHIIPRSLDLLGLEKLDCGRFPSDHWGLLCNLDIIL
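Material: recombinant human TDP2; quantity: TDP2 enzyme at 120 nM final; medium: Tris-HCl pH 7.5 with MgCl2; compound: single concentration, 12.8 µM nominal, with 1% DMSO; incubation: 2 h enzyme incubation at 37 °C; signal: epi absorbance; measure: percent inhibition; benchmarks: high control without enzyme, low control DMSO plus TDP2; repeats: singlicate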
HKDC1 act conf2: HKDC1 (human) activation, single-dose confirmed | recombinant HKDC1, G6PDH/diaphorase resazurin fluorescence; hits give low values | AID 504708 | shares compounds with HKDC1 inhibitor | 740 tested, 14% active | inhibition, % at 20 µM;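 active = inhibition at or below a set negative limit, negative inhibition meaning the enzyme was activated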
* = called active by the depositor.

Results for CC1=NOC(=O)/C1=C/c1ccc(N(C)C)cc1 ?
HKDC1 inhibitor: 12.9; GSTO1 inh: 2.8; CTSL1 counter: -0.8; UCH37 inh: 6.3; PAD4 inh: 2.9; TDP2 inh: 18.2

Results for CCN=C1NN=C(c2ccc(C)cc2)CS1 ?
HKDC1 inhibitor: -64.0; GSTO1 inh: 4.5; CTSL1 counter: -0.2; UCH37 inh: 5.9; PAD4 inh: 8.6; TDP2 inh: -1.6; HKDC1 act conf2: -52.0*

How did CC(=O)Nc1ccc2cc3ccc(NC(C)=O)cc3nc2c1 do in these assays?
HKDC1 inhibitor: 42.5*; GSTO1 inh: 31.9; CTSL1 counter: -0.5; UCH37 inh: -297.8; PAD4 inh: -5.2; TDP2 inh: 1.7; HKDC1 act conf2: 19.8

Results for CC[N+]1(C)CCC(=C2c3ccccc3CC(=O)c3sccc32)CC1 (centres undefined) ?
HKDC1 inhibitor: 1.6; GSTO1 inh: 5.4; CTSL1 counter: -0.3; UCH37 inh: 7.0; PAD4 inh: -3.3; TDP2 inh: 2.1

What do the screens show for `COc1ccc(C(=O)NN=Cc2ccccc2C(=O)O)cc1OC`?
UCH37 inh: 3.0

How did Cc1ccccc1CN(c1ccc(C(=O)NN=Cc2ccc(OCC(N)=O)cc2)cc1)S(C)(=O)=O do in these assays?
UCH37 inh: 2.8

Results for Cc1c(C=NNC(=O)C(NC(=O)c2ccc3c(c2)OCO3)C(C)C)c2ccccc2n1C (centres undefined) ?
UCH37 inh: 0.1

What do the screens show for `O=S(=O)(c1cccc(COc2ccc(Cl)cc2Cl)c1)N1CCOCC1`?
HKDC1 inhibitor: 38.6*; GSTO1 inh: -1.6; CTSL1 counter: -0.9; UCH37 inh: 1.9; PAD4 inh: 3.1; TDP2 inh: 0.6; HKDC1 act conf2: -37.1

Results for COc1ccc(-c2nnc(SC)nc2-c2ccc(OC)c([N+](=O)[O-])c2)cc1[N+](=O)[O-] ?
HKDC1 inhibitor: 33.9; GSTO1 inh: 10.9; CTSL1 counter: -1.4; UCH37 inh: 5.8; PAD4 inh: -0.2; TDP2 inh: 6.9; HKDC1 act conf2: 13.4

What do the screens show for `CCN(CC)c1ccc(C=Nc2ccc(C)cc2)c(O)c1`?
HKDC1 inhibitor: 2.4; GSTO1 inh: 1.6; CTSL1 counter: 2.4; UCH37 inh: 1.6; PAD4 inh: 1.5; TDP2 inh: -10.6

How did Cc1ccc(O)c(CO)n1 do in these assays?
HKDC1 inhibitor: -7.0; GSTO1 inh: -0.3; CTSL1 counter: -2.5; UCH37 inh: -10.7; PAD4 inh: 0.1; TDP2 inh: -14.4

Results for COc1cc2c(C#N)c(N3CCc4ccccc4C3)nc(N)c2c(N)n1 ?
HKDC1 inhibitor: 40.8*; GSTO1 inh: 7.5; CTSL1 counter: 4.2; UCH37 inh: -202.4; PAD4 inh: -16.2; TDP2 inh: -8.9; HKDC1 act conf2: -20.8

Results for CON=C(C)c1ncc(C(F)(F)F)cc1N1CCOCC1 ?
UCH37 inh: -2.6

Results for Cc1nc(N)nc(NN=Cc2ccccc2)n1 ?
UCH37 inh: 5.2

What do the screens show for `COc1cccc(C=NN2CCN(c3ccncc3S(=O)(=O)N3CCCCC3)CC2)c1`?
UCH37 inh: 3.6

Results for C/C(=N\NC(=O)c1cc(C2CC2)nc2ccccc12)c1ccc(O)cc1O ?
HKDC1 inhibitor: -44.0; GSTO1 inh: 13.0; CTSL1 counter: 3.4; PAD4 inh: 1.1; TDP2 inh: -10.0; HKDC1 act conf2: -5.6

Results for NC(=O)c1sc2nc(-c3ccco3)ccc2c1N ?
HKDC1 inhibitor: 8.5; GSTO1 inh: 2.2; CTSL1 counter: 4.0; UCH37 inh: -53.3; PAD4 inh: -7.7; TDP2 inh: 6.7

How did N#CC1=C(N)NC(SCC(=O)O)=C(C#N)C12CCCC2 do in these assays?
HKDC1 inhibitor: -0.2; GSTO1 inh: -8.5; CTSL1 counter: 3.3; UCH37 inh: 7.2; PAD4 inh: 2.0; TDP2 inh: 2.2

What do the screens show for `Cc1cc(C(F)F)n2ncc(C(=O)NCCc3ccc(Cl)cc3)c2n1`?
HKDC1 inhibitor: 38.6*; GSTO1 inh: 2.2; CTSL1 counter: 4.4; UCH37 inh: 0.5; PAD4 inh: -0.1; TDP2 inh: 3.8; HKDC1 act conf2: 36.2

Results for COc1cc(C(=O)O)ccc1O ?
HKDC1 inhibitor: -5.7; GSTO1 inh: 3.9; CTSL1 counter: -3.8; UCH37 inh: 0.8; PAD4 inh: 0.5; TDP2 inh: 6.5

How did CC(=O)N1C(=O)C2(C(C#N)=C(N)Oc3c2c(C)nn3-c2ccccc2)c2ccccc21 (centres undefined) do in these assays?
HKDC1 inhibitor: 7.3; GSTO1 inh: 29.8; CTSL1 counter: 3.5; UCH37 inh: -2.8; PAD4 inh: -0.9; TDP2 inh: 21.1

How did O=C(NCCc1ccccc1)c1cnn2c(C(F)F)cc(C3CC3)nc12 do in these assays?
HKDC1 inhibitor: 47.0*; GSTO1 inh: -2.5; CTSL1 counter: 1.6; UCH37 inh: -7.6; PAD4 inh: -0.6; TDP2 inh: -18.2; HKDC1 act conf2: 59.8

Results for O=C(CN(C(=O)CCC(=O)Nc1ccccn1)c1ccc2c(c1)OCO2)NCc1ccc(F)cc1 ?
HKDC1 inhibitor: -45.5; GSTO1 inh: 0.0; CTSL1 counter: -2.1; UCH37 inh: 5.3; PAD4 inh: 0.5; TDP2 inh: 8.5; HKDC1 act conf2: 31.3

Results for Fc1ccc(COc2ccc(C=Nn3cnnc3)cc2)cc1 ?
UCH37 inh: 4.2

What do the screens show for `Cc1c(Cc2ccccc2)sc(NC(=O)Cc2ccccc2)c1C(N)=O`?
HKDC1 inhibitor: -52.4; GSTO1 inh: -4.3; CTSL1 counter: 7.6; UCH37 inh: 0.2; PAD4 inh: -3.4; TDP2 inh: -10.7; HKDC1 act conf2: -7.0

What do the screens show for `Cc1ccc(S(=O)(=O)NN=CC(C)(C)CO)cc1`?
UCH37 inh: 2.4

Results for Cc1c(C(=O)NN=Cc2cccs2)nc2ccccn12 ?
UCH37 inh: 9.1

Results for COCCOC(=O)C1=C(C)N=c2sc(=Cc3cccs3)c(=O)n2C1c1cccs1 (centres undefined) ?
UCH37 inh: 0.4

How did Cc1cccc(/C=C/C(=O)c2ccc([N+](=O)[O-])o2)c1 do in these assays?
HKDC1 inhibitor: 49.6*; GSTO1 inh: 18.1; CTSL1 counter: 0.4; UCH37 inh: 4.7; PAD4 inh: 1.3; TDP2 inh: 4.4; HKDC1 act conf2: 11.5

What do the screens show for `COC(=O)c1c(NC(C)=O)sc(Cc2ccccc2)c1C`?
HKDC1 inhibitor: -77.4; GSTO1 inh: 3.5; CTSL1 counter: 7.5; UCH37 inh: 1.0; PAD4 inh: -1.8; TDP2 inh: 2.6; HKDC1 act conf2: -37.8*
